Experimental data: PubChem BioAssay AID2805 (Sanford-Burnham Center for Chemical Genomics, 2010)
Screen size: about 330,000 compounds; about 780 (0.24%) were called active.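 The calls were made as follows: active = activation factor of at least 2 at 20 µM; inactive = the rest.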 The sample as a whole holds a higher share of actives than the screen did.

tested on: intestinal alkaline phosphatase [Mus musculus]; experiment: activators of mouse IAP, primary screen, biochemical, luminescence, uHTS (AID 2805); settings: muIAP, CDP-Star luminescence, 30 min; at 10 µM; active compounds read high; 1 = vehicle-only enzyme signal, 0 = enzyme-free wells
In short: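 Assay system: mouse IAP enzyme; reagent: chemiluminescent substrate CDP-Star; dosing: test compounds delivered from DMSO solution; schedule: 30 min at room temperature; measured by: luminescence from enzymatic CDP-Star hydrolysis; controls: DMSO-only wells and no-enzyme negative control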

Compound	activation factor
CC(=O)Nc1cccc(C(=O)OCN2C(=O)c3ccccc3C2=O)c1	0.892 (inactive)
O=C(Cn1cnc2ccccc2c1=O)NCC1COc2ccccc2O1 (centres undefined)	0.99 (inactive)
COCc1cc(=O)n2[nH]c(C)c(-c3ccccc3)c2n1	1.04 (inactive)
COc1cccc2c(C)c(C(=O)O)[nH]c12	0.981 (inactive)
CCn1nnc2cc(C(=O)Nc3ccc(C(=O)OC(C)C)cc3)ccc21	0.97 (inactive)
O=S(=O)(NCCCc1ccccc1)c1ccc(Br)cc1	1.03 (inactive)
Cc1cc(NC(=O)Nc2ccc(Cl)cc2)n(-c2ccccc2)n1	2.3 (active)
Cc1cccc(CN2CCC(CNC(=O)Nc3ccc(F)c(Cl)c3)CC2)c1	3.26 (active)
Cc1cc(C)cc(NC(=S)NCCc2c[nH]c3ccccc23)c1	1.3 (inactive)
COc1cccc(NC(=O)CN2CCN(CC(=O)Nc3ccccc3Cl)CC2)c1	0.978 (inactive)
C[N+]1(CC(O)COc2ccccc2)CCN(C(=O)c2ccc([N+](=O)[O-])cc2)CC1 (centres undefined)	0.943 (inactive)
CC(C)(C)NS(=O)(=O)c1ccc(NC(=O)NC2CCCCC2)cc1	1.7 (inactive)
CN(c1ccccc1)S(=O)(=O)c1cccc(NC(=O)Cc2ccc(Cl)cc2)c1	1.55 (inactive)
CCc1cccc(CC)c1NC(=S)NCc1ccc2[nH]c(C)cc2c1	1.06 (inactive)
C=CCCC(=O)Nc1nc(C)c(-c2csc(Nc3ccc(Cl)cc3)n2)s1	0.878 (inactive)
CC(C)S(=O)(=O)c1csc(NC(=O)Nc2ccc(Cl)cc2)c1Cl	2.9 (active)
COc1ccc(OC)c(NC(=O)c2ccc3c(c2)CCN3S(C)(=O)=O)c1	0.846 (inactive)
CCN1CCN(C(=O)c2cc3cc4ccc(OC)cc4nc3s2)CC1	1.07 (inactive)
COC(=O)c1scc(S(=O)(=O)C(C)(C)C)c1-n1cccc1	0.97 (inactive)
O=C(COc1ccccc1F)NNC(=O)c1cc(Br)ccc1Cl	0.932 (inactive)
COc1cccc(N(C(=O)c2ccn[nH]2)C2(C(=O)Nc3c(C)cccc3C)CCCCC2)c1	3.3 (active)
O=C(CN1C(=O)NC2(CCCCC2)C1=O)N1CCN(C(=O)c2cccs2)CC1	0.968 (inactive)
O=C1CCC([N+](=O)[O-])C(c2ccccc2Br)N1 (centres undefined)	1.03 (inactive)
Cc1cc(Nc2ccc(Br)cc2F)n2ncnc2n1	0.862 (inactive)
CCc1ccccc1N1CN(Cc2ccco2)CNC1=S	0.992 (inactive)
Cc1noc(C)c1S(=O)(=O)N(CC(=O)Nc1ccc2c(c1)OCCO2)c1ccc(C(C)C)cc1	2.03 (active)
O=C(CNC(=O)c1ccccc1Br)NNC(=O)c1cccs1	0.934 (inactive)
Cc1ccc(CN(C)Cc2cc(=O)oc3cc(C)c(Cl)cc23)cc1	0.989 (inactive)
CCCn1nnnc1NC(=O)COc1ccc(Cl)cc1C	0.94 (inactive)
